RBBP9 inhibitor = inhibitors of human serine hydrolase RBBP9; recombinant RBBP9, FP-Rh probe fluorescence polarization; inhibition, % at 7.94 µM; actives 0.2% (n = 220,000);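 active = inhibition above the campaign mean of all tested compounds plus 3 SD, cut at about 14% in these data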;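 note: plate controls were DMSO wells with RBBP9 for no effect and wells lacking RBBP9 protein for full effect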
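Material: RBBP9 protein. Amount: RBBP9 at 2.5 µM in dispensed solution, before mixing. Schedule: 30 min then 45 min, 25 °C. Medium: Tris buffer pH 8.0, NaCl, Pluronic. Measured by: fluorescence polarization. Measure: percent inhibition from mP, scaled between DMSO and no-protein wells. Replication: one well per compound.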
Mcl1-Bid inh = disrupts binding of human Mcl-1 to Bid peptide; Q07820; TR-FRET Mcl-1/Bid-Dy647 peptide binding, 1536-well; inhibition, % at 21.7 µM; actives 0.97% (n = 220,000); AID 1021;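 active = compounds that cut the binding signal by more than half at the single screening dose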;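 note: His-tagged Mcl-1 with europium anti-His antibody binding Bid BH3 peptide; 0% = Mcl-1 plus peptide wells and 100% = peptide-only wells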
Target sequence (Q07820 whole entry, looked up): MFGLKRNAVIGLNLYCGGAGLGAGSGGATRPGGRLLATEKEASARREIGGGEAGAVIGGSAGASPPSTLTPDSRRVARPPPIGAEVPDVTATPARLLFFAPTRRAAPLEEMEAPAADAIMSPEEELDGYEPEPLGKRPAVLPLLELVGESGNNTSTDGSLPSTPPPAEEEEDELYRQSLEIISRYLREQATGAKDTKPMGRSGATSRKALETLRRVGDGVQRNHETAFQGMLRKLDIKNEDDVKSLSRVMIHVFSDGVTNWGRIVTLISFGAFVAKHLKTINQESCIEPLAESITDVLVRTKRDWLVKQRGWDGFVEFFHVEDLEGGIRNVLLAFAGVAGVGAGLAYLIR
EBV gp42 block = EBV gp42 inhibition; Fluorescence polarization binding assay, mP read-out; inhibition, % (tested at 21.74 µM); actives 0.42% (n = 220,000); AID 1085; in the data active = inhibition above about 50%
Target sequence (Q1HVG2 whole entry, looked up): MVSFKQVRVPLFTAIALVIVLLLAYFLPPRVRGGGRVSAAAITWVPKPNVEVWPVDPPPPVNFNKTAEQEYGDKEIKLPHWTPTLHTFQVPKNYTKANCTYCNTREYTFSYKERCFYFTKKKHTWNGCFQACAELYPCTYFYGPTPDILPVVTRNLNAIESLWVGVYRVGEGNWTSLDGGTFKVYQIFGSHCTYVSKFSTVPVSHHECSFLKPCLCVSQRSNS
Bim-Mcl-1 = human Bim-Mcl-1 interaction inhibition; Q07820; Bead-based flow cytometry, Bim peptide-Mcl-1 binding; inhibition, % at 10 µM; actives 0.1% (n = 190,000); in the data active = inhibition above about 40%;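 note: 0% = no compound tracer wells and 100% = peptide blocker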
Mcl1-Noxa inh = Mcl-1/Noxa interaction inhibition; Q07820; TR-FRET Mcl-1/Noxa peptide binding, 2 h; inhibition, % at 21.7 µM; actives 1.5% (n = 220,000); AID 1022;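 active = compounds that cut the protein-peptide binding signal by more than 50% relative to plate controls in a single-dose test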;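 note: His-tagged Mcl-1 with rhodamine Noxa BH3 peptide and terbium anti-His antibody; 0% = Mcl-1 plus Noxa peptide wells and 100% = peptide-only wells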
MCL1-BIM inh = disrupts human MCL1 binding to BIM-BH3 peptide; Q07820; actives 0.68% (n = 320,000); GST-MCL1 / FITC-Bim-BH3 fluorescence polarization; inhibition, % at 10.9 µM; AID 2057;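 active = inhibition above the mean inhibition of all tested compounds plus 3 SD, set per campaign, cut at about 40% in these data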;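 note: 0% = DMSO wells and 100% = unlabeled Bim-BH3 peptide control; higher means more loss of mP so more displacement of Bim peptide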
Active calls of the source: *; · = no result given. In the library only some 2.2% were active in any assay of this set; here they are far more common.

SMILES | RBBP9 inhibitor | Mcl1-Bid inh | EBV gp42 block | Bim-Mcl-1 | Mcl1-Noxa inh | MCL1-BIM inh
CCOC(=O)c1[nH]cnc1C(=O)Nc1ccc(F)cc1 | -5 | -21 | 0 | -2 | 16 | 7
CN(/C(=N\S(=O)(=O)c1ccccc1)C(F)(F)F)c1ccccc1 | 7 | 4 | -6 | -4 | 15 | -12
CC(/C=C/c1ccco1)=N/NC(=O)Cc1cccs1 | -5 | 5 | 36 | -5 | 87* | 21
Cc1ccc(N(C(=O)c2snc(C(N)=O)c2N)C(C(=O)NCc2ccccc2)c2ccncc2)c(C)c1 (configuration not stated) | · | · | · | · | · | -1
C#CCOCCOCCOCCNc1nc(N2CCN(C(=O)[C@H]([C@@H](C)CC)n3cc([C@@H](N)Cc4ccc(O)cc4)nn3)CC2)nc(N2CCN(C(=O)[C@H]([C@@H](C)CC)n3cc([C@@H](N)Cc4ccc(O)cc4)nn3)CC2)n1 | 0 | 0 | -15 | -4 | -7 | -2
Cn1c(SCC(=O)NNC(=O)c2ccccc2)nnc1C(F)(F)F | · | · | · | · | · | -2
Nc1nc(Cl)cc(N2CCC(c3cc(-c4ccc(Cl)cc4Cl)n[nH]3)CC2)n1 | -13 | -4 | -25 | 1 | 66* | -4
COc1cccc(CC(=O)n2nc(N)c3cc4ccc(OC)cc4nc32)c1 | -5 | -10 | -32 | 3 | -20 | 5
Cc1[nH]n2c(=O)c3c(nc2c1-c1ccc(F)cc1)CCCC3 | -3 | 81* | -22 | 4 | 4 | 1
CCOC(=O)Cc1csc(-n2sc3ccccc3c2=O)n1 | -14 | -43 | -50 | -5 | 68* | 6
COc1ccc(-c2nc3oc4cc(OC)ccc4c(=O)c3c(=O)n2Cc2ccco2)cc1 | -15 | 28 | -12 | -5 | 52* | 6
Cc1cc2cc3c(cc2nc1SCC(=O)N1c2ccccc2CC1C)OCO3 (configuration not stated) | -3 | -1 | -22 | 1 | -46 | 3
COc1ccc(CCNC(=O)C2CCN(S(=O)(=O)c3cccc4nonc34)CC2)cc1OC | -13 | -2 | -11 | -4 | 66* | -2
CCCCN1C(=O)/C(=C/C=C2\Oc3ccccc3N2CC)SC1=S | 1 | -30 | 104* | -2 | 6 | ·
C=CCNC(=O)/C(C#N)=C/c1cn(-c2ccccc2)nc1-c1ccc(OC)c([N+](=O)[O-])c1 | -11 | 58* | -2 | -4 | 15 | 7
O=C(/C=C/c1cccs1)N1CCN(c2ccc(O)cc2)CC1 | 0 | -55 | 7 | 2 | 79* | 12
O=C(NCc1nnc(SCC(=O)N2CCOCC2)o1)c1c(F)cccc1Cl | -9 | 77* | -10 | 3 | 19 | -6
CCN(CC(=O)Nc1c(C(=O)OC)[nH]c2ccc(Cl)cc12)c1ccc2c(c1)OCO2 | 4 | 59* | 11 | 6 | 43 | 49*
Cc1ccc(N2C(=O)C3C(C(=O)c4ccccc4)=NN(c4ccccc4)C3C2=O)cc1 (configuration not stated) | -6 | -1 | 53* | 14 | -92 | -4
CCCn1nc(-c2ccccc2)c2nc3ccccc3nc21 | -2 | 23 | 65* | 2 | 38 | 8
CCCCN1C(=O)C2Cc3c([nH]c4ccccc34)CN2C1=S (configuration not stated) | -3 | -19 | 52* | 0 | -2 | -17
O=C(COc1ccccc1F)Nc1ccc(S(=O)(=O)N2CCCC2)cc1 | · | · | · | · | · | 6
O=C(Cc1ccc(Br)cc1)Nc1ncc([N+](=O)[O-])s1 | -16 | -20 | 8 | · | 70* | 8
CC1CN(C(=O)Nc2ccc(F)cc2F)CC(C)O1 (configuration not stated) | · | · | · | · | · | 0
CC(=O)c1cccc(NC(=O)Nc2ccc(C(=O)N3CCCC3)cc2)c1 | -6 | -8 | -4 | -5 | 6 | 7
SMILES | RBBP9 inhibitor | Mcl1-Bid inh | EBV gp42 block | Bim-Mcl-1 | Mcl1-Noxa inh | MCL1-BIM inh
Clc1cccc(Cl)c1CNc1ccc(N2CCCC2)cc1 | 2 | -71 | 1 | 16 | 67* | 17
COc1ccc(CNC(=O)COC(=O)c2ccccc2C(=O)c2ccccc2)cc1 | 0 | -8 | -6 | -3 | 12 | 4
CC1CN(CCCCOc2ccc3ccccc3c2)CC(C)O1 (configuration not stated) | -4 | 8 | -11 | -3 | 35 | 7
COc1ccc(C(=O)/C=C/c2ccc(N3CCCCC3)c([N+](=O)[O-])c2)cc1 | 1 | 100* | 3 | -3 | 8 | -3
Cc1ccc2nc(/C(C#N)=C\c3ccc(N4CCCCC4)c([N+](=O)[O-])c3)[nH]c2c1 | 6 | 14 | 13 | 0 | 58* | -11
CS(=O)(=O)N1CCC(C(=O)Nc2cc(Cl)c(Cl)cc2Cl)CC1 | · | · | · | · | · | 10
CCN1CCN(CNC(=O)c2cnccn2)CC1 | -7 | 0 | -12 | -3 | 8 | 2
CCOC(=O)N1CC=C2C(C#N)=C(N)C(C#N)(C#N)[C@H](c3ccccc3OCC)[C@H]2C1 | -11 | -16 | -10 | -1 | -7 | 11
CCc1nc(Nc2ccc(N3CCN(C(C)=O)CC3)cc2)c2oc3ccccc3c2n1 | -7 | 33 | 9 | 0 | 85* | 12
N#C/C(=C\c1ccc(C(=O)O)cc1)c1nc2sc3c(c2c(=O)[nH]1)CCCC3 | -1 | 13 | 16 | · | 74* | ·
Cc1nnc2ccc(-c3ccc(NC(=O)Cc4cccs4)cc3)nn12 | -6 | -62 | 10 | · | 68* | 16
O=C1NC(=S)S/C1=C\C=C\c1ccc([N+](=O)[O-])o1 | 8 | 21 | 20 | · | 103* | ·
COc1cc(CCC(=O)NCc2ccc(F)cc2)cc(OC)c1OC | · | · | · | · | · | 7
Cc1c(C=O)c(Cl)n(C)c(=O)c1C#N | 2 | -6 | -4 | 0 | 55* | 36
O=c1[nH][nH]c(C(F)(F)F)c1C=Nc1ccccc1 | 1 | -28 | -22 | -2 | 9 | 9
COc1cc(OC)c([N+](=O)[O-])cc1/C=N/NC(=O)c1ccncc1 | 4 | -5 | -14 | 7 | 71* | 14
Cc1ccc(NC(=S)N(CCN(C)C)Cc2cc3cc(C)cc(C)c3[nH]c2=O)cc1 | -3 | -18 | -29 | 14 | 3 | -7
CCOC(=O)c1c(C)oc2c1c(C(c1cccnc1)N1CCOCC1)c(O)c1ccccc12 (configuration not stated) | -7 | 69* | 5 | -5 | 101* | 10
Cc1cccc2sc(N(CCN3CCOCC3)C(=O)CCS(=O)(=O)c3ccccc3)nc12 | · | · | · | · | · | 8
CN(C)c1ccc(C(CNC(=O)c2ccc(C#N)cc2)c2c[nH]c3ccccc23)cc1 (configuration not stated) | -5 | -6 | -1 | -1 | 79* | -3
COC(=O)c1ccc2c(=O)[nH]c(COC(=O)c3c(-c4ccccc4)noc3C)nc2c1 | · | · | · | · | · | -4
O=C(NC(=S)NCCOCc1ccc(Cl)cc1)c1cccnc1 | -7 | -58 | 3 | -4 | -2 | 14
O=C(NC(=S)Nc1ccc2c(c1)C(=O)c1ccccc1C2=O)c1ccc(F)cc1 | 0 | 42 | -9 | -2 | 51* | 9
O=C(CCSCc1ccccc1Cl)NCc1ccco1 | -9 | -23 | 6 | 1 | 12 | 3

Bioassay records (PubChem)
